ChEMBL document CHEMBL2331506, “Design, synthesis, antiviral and cytostatic evaluation of novel isoxazolidine nucleotide analogues with a carbamoyl linker” (Bioorg Med Chem, 2013)
Calls of active or inactive are those of the source. How the calls were made is not given here.

Key:
Human alphaherpesvirus 2 = assay: Antiviral activity against Herpes simplex virus 2 G infected in human HEL cells assessed as reduction of virus-induced cytopathogenicity at 250 uM; assay type: functional, organism-based; conditions: strain G
In short: (§1)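 Confluent monolayers (HEL fibroblasts, Vero, or HeLa cells as listed) were infected with 100 CCID50 of virus in the presence of varying compound concentrations. Virus-induced cytopathicity or plaque formation was scored once cytopathicity was complete in untreated infected controls. EC50 was taken as the concentration reducing cytopathogenicity or plaque formation by 50%.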

[1] = system: Human immunodeficiency virus 2; assay: Antiviral activity against Human immunodeficiency virus 2 ROD infected in human CEM cells assessed as reduction of virus-induced giant cell formation at 250 uM after 4 to 5 days; assay type: functional, organism-based; conditions: CCRF-CEM
In short: (§2)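 CEM cells at 3 × 10^5 cells/mL were infected with HIV at 100 CCID50 per mL in the presence of compound dilutions. They were held 4–5 days at 37 °C in humidified CO2. Syncytium (giant cell) formation was scored microscopically, and EC50 was taken as the concentration inhibiting giant cell formation by 50%.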

MDCK = assay: Cytotoxicity against dog MDCK cells assessed as alteration of cell morphology up to 100 uM by microscopic analysis; assay type: cell-based, Canis lupus familiaris
In short: (§3)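 Uninfected host-cell cultures were exposed to compound and examined by microscopy. Cytotoxicity was expressed as the minimum cytotoxic concentration (MCC) causing a microscopically detectable alteration of normal cell morphology.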

Felid alphaherpesvirus 1 = assay: Antiviral activity against Feline herpes virus infected in cat CRFK cells assessed as reduction of virus-induced cytopathogenicity at 250 uM; assay type: functional, organism-based
[2] = system: Human immunodeficiency virus 1; assay: Antiviral activity against Human immunodeficiency virus 1 3B infected in human CEM cells assessed as reduction of virus-induced giant cell formation at 250 uM after 4 to 5 days; assay type: functional, organism-based; conditions: CCRF-CEM; in short: as §2
[3] = Cytotoxicity against cat CRFK cells assessed as alteration of cell morphology up to 100 uM by microscopic analysis; assay type: cell-based, Felis catus; in short: as §3
Feline coronavirus = assay: Antiviral activity against Feline coronavirus infected in cat CRFK cells assessed as reduction of virus-induced cytopathogenicity at 250 uM; assay type: functional, organism-based
[4] = system: Mammalian orthoreovirus 1; assay: Antiviral activity against Reovirus 1 infected in african green monkey Vero cells assessed as reduction of virus-induced cytopathogenicity at 250 uM; assay type: functional, organism-based; in short: as §1
[5] = system: Vesicular stomatitis virus; assay: Antiviral activity against Vesicular stomatitis virus infected in human HEL cells assessed as reduction of virus-induced cytopathogenicity at 250 uM; assay type: functional, organism-based
In short: (§4)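 Confluent cell monolayers were infected with 100 CCID50 of virus while exposed to varying compound concentrations. Cytopathicity was scored once it was complete in untreated infected controls. EC50 was taken as the concentration that reduced virus-induced cytopathogenicity by 50%.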

HEL = assay: Cytotoxicity against human HEL cells assessed as alteration of cell morphology up to 100 uM by microscopic analysis; assay type: cell-based; in short: as §3
[6] = system: Vesicular stomatitis virus; assay: Antiviral activity against Vesicular stomatitis virus infected in human HeLa cells assessed as reduction of virus-induced cytopathogenicity at 250 uM; assay type: functional, organism-based; in short: as §4
Sindbis virus = assay: Antiviral activity against Sindbis virus infected in african green monkey Vero cells assessed as reduction of virus-induced cytopathogenicity at 250 uM; assay type: functional, organism-based; in short: as §1
Human alphaherpesvirus 1 [7] = assay: Antiviral activity against Herpes simplex virus 1 KOS infected in human HEL cells assessed as reduction of virus-induced cytopathogenicity at 250 uM; assay type: functional, organism-based; in short: as §1
Coxsackievirus B4 = assay: Antiviral activity against Coxsackievirus B4 infected in african green monkey Vero cells assessed as reduction of virus-induced cytopathogenicity at 250 uM; assay type: functional, organism-based; in short: as §1
Influenza A virus [8] = assay: Antiviral activity against Influenza A virus H1N1 infected in dog MDCK cells assessed as reduction of virus-induced cytopathogenicity at 250 uM; assay type: functional, organism-based; in short: as §4
Influenza A virus [9] = assay: Antiviral activity against Influenza A virus H3N2 infected in dog MDCK cells assessed as reduction of virus-induced cytopathogenicity at 250 uM; assay type: functional, organism-based; in short: as §4
Influenza B virus = assay: Antiviral activity against Influenza B virus infected in dog MDCK cells assessed as reduction of virus-induced cytopathogenicity at 250 uM; assay type: functional, organism-based; in short: as §4
Vero = assay: Cytotoxicity against african green monkey Vero cells assessed as alteration of cell morphology up to 100 uM by microscopic analysis; assay type: cell-based; conditions: chlorocebus sabaeus; in short: as §3
Human alphaherpesvirus 1 [10] = assay: Antiviral activity against thymidine kinase-deficient, ACV-resistant Herpes simplex virus 1 KOS infected in human HEL cells assessed as reduction of virus-induced cytopathogenicity at 250 uM; assay type: functional, organism-based; in short: as §4
Human respirovirus 3 = assay: Antiviral activity against Parainfluenza virus 3 infected in african green monkey Vero cells assessed as reduction of virus-induced cytopathogenicity at 250 uM; assay type: functional, organism-based; in short: as §1
[11] = system: Respiratory syncytial virus; assay: Antiviral activity against Respiratory syncytial virus long infected in human HeLa cells assessed as reduction of virus-induced cytopathogenicity at 250 uM; assay type: functional, organism-based; in short: as §1
Punta Toro virus = assay: Antiviral activity against Punta Toro virus infected in african green monkey Vero cells assessed as reduction of virus-induced cytopathogenicity at 250 uM; assay type: functional, organism-based; in short: as §1
HeLa = assay: Cytotoxicity against human HeLa cells assessed as alteration of cell morphology up to 100 uM by microscopic analysis; assay type: cell-based; in short: as §3

Row | SMILES | inhibition (Human alphaherpesvirus 2) | inhibition [1] | Activity (MDCK) | inhibition (Felid alphaherpesvirus 1) | inhibition [2] | Activity [3] | inhibition (Feline coronavirus) | inhibition [4] | inhibition [5] | Activity (HEL) | inhibition [6] | inhibition (Sindbis virus) | inhibition (Human alphaherpesvirus 1 [7]) | inhibition (Coxsackievirus B4) | inhibition (Influenza A virus [8]) | inhibition (Influenza A virus [9]) | inhibition (Influenza B virus) | Activity (Vero) | inhibition (Human alphaherpesvirus 1 [10]) | inhibition (Human respirovirus 3) | other results
1 | CCOP(=O)(OCC)[C@@H]1C[C@H](C(=O)Nc2ccc(C)cc2)ON1C (mixture of isomers) | inactive | inactive | Non-toxic | inactive | inactive | Non-toxic | inactive | inactive | inactive | Non-toxic | inactive | inactive | inactive | inactive | inactive | inactive | inactive | Non-toxic | inactive | inactive | inhibition [11]: inactive; inhibition (Punta Toro virus): inactive; Activity (HeLa): Non-toxic
2 | CCOP(=O)(OCC)[C@H]1C[C@H](C(=O)Nc2cccc(OC)c2)ON1C (racemic) | inactive | inactive | Non-toxic | inactive | inactive | Non-toxic | inactive | inactive | inactive | Non-toxic | inactive | inactive | inactive | inactive | inactive | inactive | inactive | Non-toxic | inactive | inactive | inhibition [11]: inactive; inhibition (Punta Toro virus): inactive; Activity (HeLa): Non-toxic
3 | CCOP(=O)(OCC)[C@@H]1C[C@H](C(=O)Nc2cc(OC)c(OC)cc2C#N)ON1C (mixture of isomers) | inactive | inactive | Non-toxic | inactive | inactive | Non-toxic | inactive | inactive | inactive | Non-toxic | inactive | inactive | inactive | inactive | inactive | inactive | inactive | Non-toxic | inactive | inactive | inhibition [11]: inactive; inhibition (Punta Toro virus): inactive; Activity (HeLa): Non-toxic
4 | CCOP(=O)(OCC)[C@H]1C[C@H](C(=O)Nc2ccccc2C(C)=O)ON1C (mixture of isomers) | inactive | inactive | Non-toxic | inactive | inactive | Non-toxic | inactive | inactive | inactive | Non-toxic | inactive | inactive | inactive | inactive | inactive | inactive | inactive | Non-toxic | inactive | inactive | inhibition [11]: inactive; inhibition (Punta Toro virus): inactive; Activity (HeLa): Non-toxic
5 | CCOP(=O)(OCC)[C@@H]1C[C@H](C(=O)Nc2cccc(C)c2)ON1C (mixture of isomers) | inactive | inactive | Non-toxic | inactive | inactive | Non-toxic | inactive | inactive | inactive | Non-toxic | inactive | inactive | inactive | inactive | inactive | inactive | inactive | Non-toxic | inactive | inactive | inhibition [11]: inactive; inhibition (Punta Toro virus): inactive; Activity (HeLa): Non-toxic
6 | CCOP(=O)(OCC)[C@H]1C[C@H](C(=O)Nc2ccc([N+](=O)[O-])cc2)ON1C (mixture of isomers) | inactive | inactive | Non-toxic | inactive | inactive | Non-toxic | inactive | inactive | inactive | Non-toxic | inactive | inactive | inactive | inactive | inactive | inactive | inactive | Non-toxic | inactive | inactive | inhibition [11]: inactive; inhibition (Punta Toro virus): inactive; Activity (HeLa): Non-toxic
7 | CCOP(=O)(OCC)[C@H]1C[C@H](C(=O)Nc2ccc(C)cc2)ON1C (relative stereo) | inactive | inactive | Non-toxic | inactive | inactive | Non-toxic | inactive | inactive | inactive | Non-toxic | inactive | inactive | inactive | inactive | inactive | inactive | inactive | Non-toxic | inactive | inactive | inhibition [11]: inactive; inhibition (Punta Toro virus): inactive; Activity (HeLa): Non-toxic
8 | CCOP(=O)(OCC)[C@H]1C[C@H](C(=O)Nc2ccc(F)cc2F)ON1C (mixture of isomers) | inactive | inactive | Non-toxic | inactive | inactive | Non-toxic | inactive | inactive | inactive | Non-toxic | inactive | inactive | inactive | inactive | inactive | inactive | inactive | Non-toxic | inactive | inactive | inhibition [11]: inactive; inhibition (Punta Toro virus): inactive; Activity (HeLa): Non-toxic
